Measured values published in ChEMBL document CHEMBL3046679, “Design, synthesis, and biological activities of arylmethylamine substituted chlorotriazine and methylthiotriazine compounds” (J Agric Food Chem, 2011).
The source made the active and inactive calls. No cut-off for these calls is given here.

Experiments:
Puccinia triticina [1] = test: Fungicidal activity against Puccinia triticina assessed as inhibition of disease development in compound treated leaf pieces at 200 ppm relative to untreated control (wheat-curative); type: functional
Outline: (§1)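 Curative wheat leaf-piece test against Puccinia triticina. Leaf pieces inoculated with spores first, then treated with formulated compound at 200, 60 or 20 ppm. Disease scored 3–9 days after inoculation as percent inhibition versus untreated controls. Values are the mean across replicates.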

Plasmopara viticola [2] = test: Fungicidal activity against Plasmopara viticola assessed as inhibition of disease development in compound treated leaf pieces at 60 ppm relative to untreated control (grapevine-preventative); type: functional
Outline: (§2)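 Preventative leaf-piece test on host tissue (tomato, vine, wheat or barley). Formulated compound applied at 200, 60 and 20 ppm before spore inoculation. Disease scored 3–9 days after inoculation, depending on the pathogen, as percent inhibition of disease development versus untreated controls. Values are the mean across replicates.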

Digitaria sanguinalis [3] = test: Herbicidal activity against Digitaria sanguinalis (hairy crabgrass) assessed as growth inhibition at 1 kg/ha postemergence treatment by glasshouse test; type: functional; details: post-emergence, read-out: GI
Outline: (§3)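 Glasshouse screen with pre- or postemergence application at 1.0 kg/ha. Result given as percent inhibition of plant growth; norflurazon and glyphosate used as controls.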

Amaranthus retroflexus [4] = test: Herbicidal activity against Amaranthus retroflexus assessed as growth inhibition at 1 kg/ha preemergence treatment by glasshouse test; type: functional; details: pre-emergence, read-out: GI; outline: as §3
Zymoseptoria tritici = test: Fungicidal activity against Zymoseptoria tritici assessed as inhibition of mycelia growth at 100 ppm; type: functional, organism-based
Amaranthus retroflexus [5] = test: Herbicidal activity against Amaranthus retroflexus assessed as growth inhibition at 1 kg/ha postemergence treatment by glasshouse test; type: functional; details: post-emergence, read-out: GI; outline: as §3
Heliothis virescens = test: Insecticidal activity against Lepidoptera Heliothis virescens (tobacco budworm) assessed as mortality at 1000 ppm by leaf-disk assay; type: functional, organism-based
Outline: (§4)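 Leaf-disk assay at 1000 ppm, three replicates. Plates kept 5–9 days in controlled-environment cabinets. Mortality judged against untreated wells: 99 for significant mortality, 0 otherwise. Values are the mean of three; thiamethoxam and indoxacarb used as positive controls.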

Aphididae = test: Insecticidal activity against Aphididae (aphids) assessed as mortality at 1000 ppm by leaf-disk assay; type: functional, organism-based; outline: as §4
Puccinia triticina [6] = test: Fungicidal activity against Puccinia triticina assessed as inhibition of disease development in compound treated leaf pieces at 20 ppm relative to untreated control (wheat-curative); type: functional; outline: as §1
Arabidopsis thaliana = test: Herbicidal activity against Arabidopsis thaliana assessed as growth inhibition at 10 ppm by 96-well plate test; type: functional; details: read-out: GI
Outline: (§5)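 96-well plate herbicide screen: Arabidopsis thaliana at 10 ppm and Poa annua at 32 ppm, two replicates. Plates incubated seven days in a controlled-environment cabinet. Each replicate scored 0 (no visible effect) or 99 (herbicidal effect); values are the mean of the two. Atrazine used as reference.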

Lolium perenne [7] = test: Herbicidal activity against Lolium perenne (perennial ryegrass) assessed as growth inhibition at 1 kg/ha postemergence treatment by glasshouse test; type: functional; details: post-emergence, read-out: GI; outline: as §3
[8] = tested on: Blumeria graminis f. sp. tritici; test: Fungicidal activity against Blumeria graminis f. sp. tritici assessed as inhibition of disease development in compound treated leaf pieces at 200 ppm relative to untreated control (wheat-preventative); type: functional
Puccinia triticina [9] = test: Fungicidal activity against Puccinia triticina assessed as inhibition of disease development in compound treated leaf pieces at 60 ppm relative to untreated control (wheat-curative); type: functional; outline: as §1
Brassica napus [10] = test: Herbicidal activity against Brassica napus (oilseed rape) at 1.5 kg/ha preemergence treatment measured after 10 days by glasshouse test; type: functional; details: pre-emergence, 240 h
Outline: (§6)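 Glasshouse pre/postemergence test, each treatment in triplicate. Above-ground fresh weight measured 10 days after treatment. Result expressed as percent inhibition versus control, from 0 (no control) to 100 (complete control); glyphosate used as positive control.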

Stellaria media [11] = test: Herbicidal activity against Stellaria media assessed as growth inhibition at 1 kg/ha preemergence treatment by glasshouse test; type: functional; details: pre-emergence, read-out: GI; outline: as §3
Digitaria sanguinalis [12] = test: Herbicidal activity against Digitaria sanguinalis (hairy crabgrass) assessed as growth inhibition at 1 kg/ha preemergence treatment by glasshouse test; type: functional; details: pre-emergence, read-out: GI; outline: as §3
Lolium perenne [13] = test: Herbicidal activity against Lolium perenne (perennial ryegrass) assessed as growth inhibition at 1 kg/ha preemergence treatment by glasshouse test; type: functional; details: pre-emergence, read-out: GI; outline: as §3
Stellaria media [14] = test: Herbicidal activity against Stellaria media assessed as growth inhibition at 1 kg/ha postemergence treatment by glasshouse test; type: functional; details: post-emergence, read-out: GI; outline: as §3
Fusarium graminearum = test: Fungicidal activity against Fusarium graminearum assessed as inhibition of mycelia growth at 2 ppm; type: functional, organism-based
Outline: (§7)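 Mycelial growth test in 96-well plates: compound incorporated into artificial growth medium at 2 ppm, two replicates per rate. Each well scored 99 for complete, 55 for partial or 0 for no inhibition. Values are the mean across replicates; azoxystrobin and prochloraz used as positive controls.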

Echinochloa crus-galli [15] = test: Herbicidal activity against Echinochloa crus-galli (barnyard grass) at 1.5 kg/ha postemergence treatment measured after 10 days by glasshouse test; type: functional; details: post-emergence, 240 h; outline: as §6
Alternaria solani [16] = test: Fungicidal activity against Alternaria solani assessed as inhibition of disease development in compound treated leaf pieces at 20 ppm relative to untreated control (tomato-preventative); type: functional; outline: as §2
Plasmopara viticola [17] = test: Fungicidal activity against Plasmopara viticola assessed as inhibition of disease development in compound treated leaf pieces at 200 ppm relative to untreated control (grapevine-preventative); type: functional; outline: as §2
Pyrenophora teres [18] = test: Fungicidal activity against Pyrenophora teres assessed as inhibition of disease development in compound treated leaf pieces at 20 ppm relative to untreated control (barley-preventative); type: functional; outline: as §2
Botrytis cinerea = test: Fungicidal activity against Botryotinia fuckeliana assessed as inhibition of mycelia growth at 2 ppm; type: functional, organism-based; outline: as §7
Phytophthora infestans [19] = test: Fungicidal activity against Phytophthora infestans assessed as inhibition of disease development in compound treated leaf pieces at 60 ppm relative to untreated control (tomato-preventative); type: functional; outline: as §2
Phytophthora infestans [20] = test: Fungicidal activity against Phytophthora infestans assessed as inhibition of disease development in compound treated leaf pieces at 200 ppm relative to untreated control (tomato-preventative); type: functional; outline: as §2
Pythium dissimile = test: Fungicidal activity against Pythium dissimile assessed as inhibition of mycelia growth at 2 ppm; type: functional, organism-based; outline: as §7
Pyrenophora teres [21] = test: Fungicidal activity against Pyrenophora teres assessed as inhibition of disease development in compound treated leaf pieces at 60 ppm relative to untreated control (barley-preventative); type: functional; outline: as §2
Plasmopara viticola [22] = test: Fungicidal activity against Plasmopara viticola assessed as inhibition of disease development in compound treated leaf pieces at 20 ppm relative to untreated control (grapevine-preventative); type: functional; outline: as §2
Puccinia triticina [23] = test: Fungicidal activity against Puccinia triticina assessed as inhibition of disease development in compound treated leaf pieces at 60 ppm relative to untreated control (wheat-preventative); type: functional; outline: as §2
Brassica napus [24] = test: Herbicidal activity against Brassica napus (oilseed rape) at 1.5 kg/ha postemergence treatment measured after 10 days by glasshouse test; type: functional; details: post-emergence, 240 h; outline: as §6
Poa annua = test: Herbicidal activity against Poa annua assessed as growth inhibition at 32 ppm by 96-well plate test; type: functional; details: read-out: GI; outline: as §5
[25] = tested on: Blumeria graminis f. sp. tritici; test: Fungicidal activity against Blumeria graminis f. sp. tritici assessed as inhibition of disease development in compound treated leaf pieces at 20 ppm relative to untreated control (wheat-preventative); type: functional
Puccinia triticina [26] = test: Fungicidal activity against Puccinia triticina assessed as inhibition of disease development in compound treated leaf pieces at 200 ppm relative to untreated control (wheat-preventative); type: functional; outline: as §2
Triticum aestivum [27] = test: Phytotoxicity against Triticum aestivum (wheat) plant at 60 ppm; type: organism-based; details: in vivo
Parastagonospora nodorum = test: Fungicidal activity against Phaeosphaeria nodorum assessed as inhibition of disease development in compound treated leaf pieces at 20 ppm relative to untreated control (wheat preventative); type: functional; outline: as §2
Pyrenophora teres [28] = test: Fungicidal activity against Pyrenophora teres assessed as inhibition of disease development in compound treated leaf pieces at 200 ppm relative to untreated control (barley-preventative); type: functional; outline: as §2
Alternaria solani [29] = test: Fungicidal activity against Alternaria solani assessed as inhibition of disease development in compound treated leaf pieces at 60 ppm relative to untreated control (tomato-preventative); type: functional; outline: as §2
Phytophthora infestans [30] = test: Fungicidal activity against Phytophthora infestans assessed as inhibition of mycelia growth at 200 ppm; type: functional, organism-based
Puccinia triticina [31] = test: Fungicidal activity against Puccinia triticina assessed as inhibition of disease development in compound treated leaf pieces at 20 ppm relative to untreated control (wheat-preventative); type: functional; outline: as §2
Echinochloa crus-galli [32] = test: Herbicidal activity against Echinochloa crus-galli (barnyard grass) at 1.5 kg/ha preemergence treatment measured after 10 days by glasshouse test; type: functional; details: pre-emergence, 240 h; outline: as §6
Phytophthora infestans [33] = test: Fungicidal activity against Phytophthora infestans assessed as inhibition of disease development in compound treated leaf pieces at 20 ppm relative to untreated control (tomato-preventative); type: functional; outline: as §2
Triticum aestivum [34] = test: Phytotoxicity against Triticum aestivum (wheat) plant at 200 ppm; type: organism-based; details: in vivo
Alternaria solani [35] = test: Fungicidal activity against Alternaria solani assessed as inhibition of mycelia growth at 2 ppm; type: functional, organism-based; outline: as §7
Alternaria solani [36] = test: Fungicidal activity against Alternaria solani assessed as inhibition of disease development in compound treated leaf pieces at 200 ppm relative to untreated control (tomato-preventative); type: functional; outline: as §2
[37] = tested on: Blumeria graminis f. sp. tritici; test: Fungicidal activity against Blumeria graminis f. sp. tritici assessed as inhibition of disease development in compound treated leaf pieces at 60 ppm relative to untreated control (wheat-preventative); type: functional

Compound: CC(C)Nc1nc(Cl)nc(NCc2ccc(Cl)nc2)n1
- inhibition at 200 ppm (Puccinia triticina [1]): 100%
- inhibition at 60 ppm (Plasmopara viticola [2]): 0%
- inhibition of growth at 1000 g/ha (Digitaria sanguinalis [3]): 0%
- inhibition of growth at 1000 g/ha (Amaranthus retroflexus [4]): 100%
- inhibition (Zymoseptoria tritici): Active
- inhibition of growth at 1000 g/ha (Amaranthus retroflexus [5]): 100%
- mortality (Heliothis virescens): inactive
- mortality (Aphididae): inactive
- inhibition at 20 ppm (Puccinia triticina [6]): 100%
- inhibition of growth at 10 ppm (Arabidopsis thaliana): 99%
- inhibition of growth at 1000 g/ha (Lolium perenne [7]): 80%
- inhibition at 200 ppm [8]: 90%
- inhibition at 60 ppm (Puccinia triticina [9]): 100%
- inhibition at 1500 g/ha (Brassica napus [10]): 100%
- inhibition of growth at 1000 g/ha (Stellaria media [11]): 80%
- inhibition of growth at 1000 g/ha (Digitaria sanguinalis [12]): 0%
- inhibition of growth at 1000 g/ha (Lolium perenne [13]): 70%
- inhibition of growth at 1000 g/ha (Stellaria media [14]): 100%
- inhibition (Fusarium graminearum): inactive
- inhibition at 1500 g/ha (Echinochloa crus-galli [15]): 68.6%
- inhibition at 20 ppm (Alternaria solani [16]): 0%
- inhibition at 200 ppm (Plasmopara viticola [17]): 0%
- inhibition at 20 ppm (Pyrenophora teres [18]): 0%
- inhibition (Botrytis cinerea): inactive
- inhibition at 60 ppm (Phytophthora infestans [19]): 0%
- inhibition at 200 ppm (Phytophthora infestans [20]): 0%
- inhibition (Pythium dissimile): inactive
- inhibition at 60 ppm (Pyrenophora teres [21]): 0%
- inhibition at 20 ppm (Plasmopara viticola [22]): 0%
- inhibition at 60 ppm (Puccinia triticina [23]): 70%
- inhibition at 1500 g/ha (Brassica napus [24]): 100%
- inhibition of growth at 32 ppm (Poa annua): 0%
- inhibition at 20 ppm [25]: 0%
- inhibition at 200 ppm (Puccinia triticina [26]): 100%
- Activity (Triticum aestivum [27]): Toxic
- inhibition at 20 ppm (Parastagonospora nodorum): 0%
- inhibition at 200 ppm (Pyrenophora teres [28]): 0%
- inhibition at 60 ppm (Alternaria solani [29]): 0%
- inhibition (Phytophthora infestans [30]): inactive
- inhibition at 20 ppm (Puccinia triticina [31]): 0%
- inhibition at 1500 g/ha (Echinochloa crus-galli [32]): 68.9%
- inhibition at 20 ppm (Phytophthora infestans [33]): 0%
- Activity (Triticum aestivum [34]): Toxic
- inhibition (Alternaria solani [35]): inactive
- inhibition at 200 ppm (Alternaria solani [36]): 0%
- inhibition at 60 ppm [37]: 0%
